Laboratory results as given in ChEMBL document CHEMBL4334546, “Discovery of N-(Indazol-3-yl)piperidine-4-carboxylic Acids as RORγt Allosteric Inhibitors for Autoimmune Diseases” (ACS Med Chem Lett, 2020).
pIC50: −log10 of the molar value. Values after ≈ are worked out from the molar mass of the structure shown.

Columns and labels:
[1] = molecular target: T1, Nuclear receptor ROR-gamma (Homo sapiens, UniProt P51449); experiment: Allosteric inhibition of recombinant His6-tagged RORgammat LBD (unknown origin) expressed in Escherichia coli BL21(DE3) assessed as inhibition of biotin-labelled SRC-1 peptide recruitment preincubated for 15 mins followed by biotin-labelled SRC-1 peptide addition and measured after overnight incubation by TR-FRET assay
T1 sequence (P51449 whole entry): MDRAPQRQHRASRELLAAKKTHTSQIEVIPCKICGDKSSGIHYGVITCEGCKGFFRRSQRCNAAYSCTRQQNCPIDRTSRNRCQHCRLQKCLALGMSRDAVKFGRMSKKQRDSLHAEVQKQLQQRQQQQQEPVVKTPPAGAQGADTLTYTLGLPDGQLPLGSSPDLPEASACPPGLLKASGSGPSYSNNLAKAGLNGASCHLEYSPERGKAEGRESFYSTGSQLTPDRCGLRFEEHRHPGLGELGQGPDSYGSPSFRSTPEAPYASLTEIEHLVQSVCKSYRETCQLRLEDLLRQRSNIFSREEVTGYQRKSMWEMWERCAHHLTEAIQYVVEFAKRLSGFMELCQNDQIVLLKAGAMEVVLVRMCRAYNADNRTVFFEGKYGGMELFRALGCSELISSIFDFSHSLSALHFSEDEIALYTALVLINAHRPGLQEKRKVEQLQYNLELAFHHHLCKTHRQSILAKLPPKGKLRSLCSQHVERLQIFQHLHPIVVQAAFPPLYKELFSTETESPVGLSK

[2] = molecular target: T1, Nuclear receptor ROR-gamma; experiment: Allosteric inhibition of yeast GAL4 DNA domain-fused RORgammat LBD (97 to 518 residues) (unknown origin) expressed in HEK293T cells after 20 to 22 hrs by steady-glo luciferase assay; assay type: cell-based
[3] = molecular target: T2, Peroxisome proliferator-activated receptor gamma (Homo sapiens, UniProt P37231); experiment: Displacement of [3H]rosiglitazone from human recombinant PPARgamma LBD expressed in insect cells measured after 24 hrs by scintillation counting analysis
T2 sequence (P37231 whole entry): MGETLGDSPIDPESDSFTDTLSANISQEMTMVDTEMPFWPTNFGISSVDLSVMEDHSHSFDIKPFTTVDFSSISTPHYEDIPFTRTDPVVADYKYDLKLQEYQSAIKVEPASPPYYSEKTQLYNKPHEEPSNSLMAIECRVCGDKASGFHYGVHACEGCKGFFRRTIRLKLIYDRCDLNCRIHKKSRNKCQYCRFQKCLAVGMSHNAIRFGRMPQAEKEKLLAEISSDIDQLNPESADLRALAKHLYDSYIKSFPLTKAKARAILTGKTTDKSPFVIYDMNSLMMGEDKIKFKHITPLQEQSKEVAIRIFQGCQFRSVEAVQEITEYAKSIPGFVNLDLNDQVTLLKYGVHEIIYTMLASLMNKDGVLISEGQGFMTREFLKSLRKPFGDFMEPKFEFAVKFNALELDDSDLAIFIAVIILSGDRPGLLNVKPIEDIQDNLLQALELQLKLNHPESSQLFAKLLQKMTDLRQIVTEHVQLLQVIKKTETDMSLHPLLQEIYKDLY

[4] = molecular target: T1, Nuclear receptor ROR-gamma; experiment: Allosteric inhibition of RORgammaT in IL-1B/IL-23/IL-2/IL-6/T-Activator CD3/28 Dynabeads-stimulated human PBMC cells assessed as reduction in Th17 differentiation by measuring reduction in IL-17A level incubated for 4 days post-cell stimulation by ELISA
[5] = Clearance in Wistar Han rat at 0.5 mg/kg, iv or 1 mg/kg, po by LC-MS/MS analysis; assay type: ADME, organism-based; details: in vivo
[6] = Half life in Wistar Han rat at 0.5 mg/kg, iv or 1 mg/kg, po by LC-MS/MS analysis; assay type: ADME, organism-based; details: in vivo
[7] = Volume of distribution in Wistar Han rat at 0.5 mg/kg, iv or 1 mg/kg, po by LC-MS/MS analysis; assay type: ADME, organism-based; details: in vivo
[8] = Clearance in Beagle dog at 0.25 mg/kg, iv or 0.5 mg/kg, po by LC-MS/MS analysis; assay type: ADME, organism-based, Canis lupus familiaris; details: in vivo
[9] = Half life in Beagle dog at 0.25 mg/kg, iv or 0.5 mg/kg, po by LC-MS/MS analysis; assay type: ADME, organism-based, Canis lupus familiaris; details: in vivo
[10] = Volume of distribution in Beagle dog at 0.25 mg/kg, iv or 0.5 mg/kg, po by LC-MS/MS analysis; assay type: ADME, organism-based, Canis lupus familiaris; details: in vivo
[11] = Oral bioavailability in Wistar Han rat at 1 mg/kg by LC-MS/MS analysis; assay type: ADME, organism-based; details: in vivo
[12] = Oral bioavailability in Beagle dog at 0.5 mg/kg by LC-MS/MS analysis; assay type: ADME, organism-based, Canis lupus familiaris; details: in vivo
[13] = Protein binding in rat plasma; assay type: ADME, cell-free; details: read-out: PPB (converted)
[14] = Protein binding in dog plasma; assay type: ADME, cell-free, Canis lupus familiaris; details: read-out: PPB (converted)
[15] = Solubility of compound at pH 2; assay type: physicochemical; details: buffer
[16] = Solubility of compound at pH 7.4; assay type: physicochemical; details: buffer
[17] = Plasma concentration in C57BL/6 mouse at 1 mg/kg administered as single dose after 2 hrs; assay type: ADME, organism-based
Summary of the method: (§1)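 Acute pharmacodynamic model: mice received single doses across a dose range, and in this study both plasma compound concentration and Bcl-xL expression in thymocytes were measured to follow RORγt inhibition.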

[18] = Plasma concentration in C57BL/6 mouse at 3 mg/kg administered as single dose after 2 hrs; assay type: ADME, organism-based; summary of the method: as §1
[19] = Plasma concentration in C57BL/6 mouse at 10 mg/kg administered as single dose after 2 hrs; assay type: ADME, organism-based; summary of the method: as §1
[20] = Plasma concentration in C57BL/6 mouse at 30 mg/kg administered as single dose after 2 hrs; assay type: ADME, organism-based; summary of the method: as §1
[21] = Plasma concentration in C57BL/6 mouse at 100 mg/kg administered as single dose after 2 hrs; assay type: ADME, organism-based; summary of the method: as §1
[22] = Unbound clearance in Wistar Han rat at 0.5 mg/kg, iv or 1 mg/kg, po by LC-MS/MS analysis; assay type: ADME, organism-based; details: in vivo
Mus musculus [23] = species on record: Mus musculus; experiment: animal or person; details: C57BL/6, 2 h, read-out: INH
Mus musculus [24] = species on record: Mus musculus; experiment: animal or person; details: C57BL/6, 2 h, read-out: INH; remark: listed apart in the source
Mus musculus [25] = species on record: Mus musculus; experiment: animal or person; details: C57BL/6, 2 h, read-out: INH; remark: listed apart in the source
Mus musculus [26] = species on record: Mus musculus; experiment: animal or person; details: C57BL/6, 2 h, read-out: INH; remark: listed apart in the source
Mus musculus [27] = species on record: Mus musculus; experiment: animal or person; details: C57BL/6, 2 h, read-out: INH; remark: listed apart in the source
Mus musculus [28] = species on record: Mus musculus; experiment: animal or person; details: C57BL/6, 2 h

SMILES	pIC50 [1]	pIC50 [2]	clearance [5]	half-life [6]	Vd [7]	clearance [8]	half-life [9]	Vd [10]	bioavailability [11]	bioavailability [12]	fraction unbound [13]	fraction unbound [14]	solubility [15]	solubility [16]	CL free [22]	other results
O=C(O)c1ccc(-c2nn(C(=O)c3c(Cl)cccc3Cl)c3ccccc23)cc1	8.30	6.40	–	–	–	–	–	–	–	–	–	–	–	–	–	–
O=C(O)c1ccc(-c2nn(C(=O)c3c(Cl)cccc3C(F)(F)F)c3cccnc23)c(F)c1	8.22	7.05	76 mL/min/kg	0.4 h	0.8 L/kg	4.5 mL/min/kg	1.4 h	0.4 L/kg	16%	45%	0.013	0.013	< 2 µM	147 µM (≈ 68.2 µg/mL)	5846 mL/min/kg	pIC50 [3]: 5.70; pIC50 [4]: 7.48; concentration at 2 h [17]: 0.18 µM; concentration at 2 h [18]: 0.73 µM; concentration at 2 h [19]: 4.1 µM; concentration at 2 h [20]: 51 µM; concentration at 2 h [21]: 254 µM; inhibition in vivo at 1 mg/kg (Mus musculus [23]): 17%; inhibition in vivo at 3 mg/kg (Mus musculus [24]): 50%; inhibition in vivo at 10 mg/kg (Mus musculus [25]): 69%; inhibition in vivo at 30 mg/kg (Mus musculus [26]): 85%; inhibition in vivo at 100 mg/kg (Mus musculus [27]): 74%; pIC50 (Mus musculus [28]): 6.15
O=C(O)[C@@H]1CCN(c2nn(C(=O)c3c(Cl)cccc3C3CC3)c3cccc(F)c23)C[C@H]1O	–	–	13 mL/min/kg	3.7 h	0.6 L/kg	1.4 mL/min/kg	3.1 h	0.3 L/kg	35%	65%	0.013	0.003	28 µM (≈ 12.8 µg/mL)	153 µM (≈ 70.1 µg/mL)	1000 mL/min/kg	–
